Variants at the floor of the assay were thinned out.
B1: tRNA (parent)
chain: GUUCCGUUGGCGUAAUGGUAACGCGUCUCCCUCCUAAGGAGAAGACUGCGGGUUCGAGUCCCGUACGGAACG

Variants of: B1
Assay: yeast fitness relative to wild type (ratio to wild type); higher = fitter; tRNA-Arg(CCU), competitive growth, 37 C, YPD
In short: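 The tRNA-Arg(CCU) gene variants were made by chemical synthesis with a 3% per-site mutation rate at 69 sites and inserted at the native genomic locus of Saccharomyces cerevisiae. After pooling, the strains were competed in YPD at 37°C for 24 hours in six parallel replicates. Gene amplicons from the start population and each end population were read by 100-nucleotide paired-end sequencing, and Darwinian fitness relative to wild type was taken from genotype frequency changes. Genotypes needed ≥ 100 starting reads, and estimates < 0.5 were set to 0.5.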
With GUUCUGUUGGUGUAAUGGUAACGCGUCUCCCCCCUAAGGAGAAGACUGUGGGUUCGAGUCCCGUACGGAACG [C5U C11U U32C C49U] the yeast fitness was 0.537. With GUUCUGUUGGUGUAAUGGUAACGCGUCUCCCUCCUAAGGAGAAGACUGCGGGGUCAAGUCUCGUACGGAACG [C5U C11U U53G G56A C61U] the yeast fitness was ≤ 0.5. GUUCUGUUGGCGUAAUGGUAAAGCGUCUCCCUCCUAAGGAGAAGACUGCGGGUUCGAGUCCCGUACGGAACG [C5U C22A] gave a yeast fitness of 0.84. For GUUCUGUUGGCGUAAUGGUAAAGCGUCUCCCUCCUAAGGAGCAGACUGCGGGUUGGCGUCCUGUACGGAACG [C5U C22A A42C C55G A57C C62U], the yeast fitness was ≤ 0.5. GUUCUGUUGGCGUAAUGGUAAAGCGUGUCCCUCCUAAGGAGAAGACUGCGGGUUCGAGUCCCGUACGGAACG [C5U C22A C27G] gave a yeast fitness of 0.569. Variant GUUCUGUUGGCGUAAUGGUAAAGCGUCUCCCUCCUAAGGAGAAGACUGCGGGUUCGAGUGCCGUACGGAACG [C5U C22A C60G] has a yeast fitness of 0.628. With GUUCUGUUGGCGUAAUGGUAAAGCGUCUCCCUCCUAAGGAGAAGACUGCGGGUUCGAGUCUCGUCCGGAACG [C5U C22A C61U A65C] the yeast fitness was ≤ 0.5. GUUCUGUUGGCGUAAUGGUAAAGCGUCUCCCUCCUAAGGAGAAGACUGCGGGUUCGAGUCCGGUACGGAACG [C5U C22A C62G] showed a yeast fitness of 0.546. GUUCUGUUGGCGUAAUGGUAAAGCAUCUCCCUCCUAAGGAGAAGACUGCGGGUUCGAGUCCCGUACGGAACG [C5U C22A G25A] gave a yeast fitness of 0.781. GUUCUGUUGGCGUAAUGGUAAGGCGUCUCCCUCCUAAGGAGAAGACUGCGGGUUCGAGUCCCGUACGGAACG [C5U C22G] gave a yeast fitness of 0.991. With GUUCUGUUGGCGUAAUGGUAAGGCGUCUCCCUCCUAAGGGGAAGACUGCGGGUUCGAGUCCCGUACGGAGCG [C5U C22G A40G A70G] the yeast fitness was ≤ 0.5. With GUUCUGUUGGCGUAAUGGUAAGGCGUCUCCCUCCUAAGGGGAAGAUUGCGGGUUCGAGUCCUGUACGGAACG [C5U C22G A40G C46U C62U] the yeast fitness was ≤ 0.5. Variant GUUCUGUUGGCGUAAUGGUAAGGCGUCUCCCUCCUAAGGAGAAGCCUGCGGGUUCGAGUCCCGUACGGAACG [C5U C22G A45C] has a yeast fitness of 0.566. GUUCUGUUGGCGUAAUGGUAAGGCGUCUCCCUCCUAAGGAGAAGACUGCGGGUUCGAGUCCCGUACGGAUCG [C5U C22G A70U] showed a yeast fitness of 0.754. For GUUCUGUUGGCGUAAUGGUAAGGGGUCUCAUUCCUAAGGAGAAGACUGCGGGUUCGAGUCCCGUACGGAACG [C5U C22G C24G C30A C31U], the yeast fitness was ≤ 0.5. Variant GUUCUGUUGGCGUAAUGGUAAGGCGUCUACCUCCUAAGGAGAAGUCUGCGGGUUCGAGUCCCGUACGGAACG [C5U C22G C29A A45U] has a yeast fitness of 0.627. Variant GUUCUGUUGGCGUAAUGGUAAGGCGUCUACCUCCUAAGGAGAAGUCUGCGGGUUCGAGUCCCGUACGGAUCG [C5U C22G C29A A45U A70U] has a yeast fitness of 0.539. In the case of GUUCUGUUGGCGUAAUGGUAAGGCGUCUACCUCCUAAGGAGAAGUCUGCGGGUUUGAGUCCCGUACGGAACG [C5U C22G C29A A45U C55U], the yeast fitness is reported as ≤ 0.5. Variant GUUCUGUUGGCGUAAUGGUAAGGCGUCUGCCUCCUAAGGAGAAGACUGCGGGUUCGAGUCCCGUACGGAACG [C5U C22G C29G] has a yeast fitness of 0.602. With GUUCUGUUGGCGUAAUGGUAAGGCGUCUGCCUCCUAAGGAGAAGACUGCGGGUUCGAGUCCCGUACGCAACG [C5U C22G C29G G68C] the yeast fitness was ≤ 0.5. For GUUCUGUUGGCGUAAUGGUAAGGCGUCUCUCUGCUAAGGAGAAGACUGCGGGUUCGAGUCCCGUACGGAACG [C5U C22G C30U C33G], the yeast fitness was ≤ 0.5. Variant GUUCUGUUGGCGUAAUGGUAAGGCGUCUCUCUGCUAAGGAGAAGACUGCGGGUUCGAGUCCCGUACGGGACG [C5U C22G C30U C33G A69G] has a yeast fitness of 0.552. GUUCUGUUGGCGUAAUGGUAAGGCGUCUCCCUCCUAAGGAGAAGACUGCGGGUUCGAGUCCCGUAGGGAACG [C5U C22G C66G] showed a yeast fitness of 0.547. With GUUCUGUUGGCGUAAUGGUAAGGCGUCUCCCUCCUAAGGAGAAGACUGCCGGUUCGAGUCCCGUACGGAACG [C5U C22G G50C] the yeast fitness was ≤ 0.5. In the case of GUUCUGUUGGCGUAAUGGUAAGGCGGCUCCCUCCUAAGGAGCAGACUGCGAGUUCGAGUCCCGUACGGAACG [C5U C22G U26G A42C G51A], the yeast fitness is reported as 0.537. GUUCUGUUGGCGUAAUGGUAAGGCGUCACCGUCCUAAGGAGAAGACUGCGGGUUAGAGUCCCGUACGCAACG [C5U C22G U28A C31G C55A G68C] showed a yeast fitness of 0.542. Variant GUUCUGUUGGCGUAAUGGUAAUGCGUCUCCCUCCUAAGGAGAAGACUGCGGGUUCGAGUCCCGUACGGAACG [C5U C22U] has a yeast fitness of 0.792. GUUCUGUUGGCGUAAUGGUAAUGCGUCUCCCUCCUGAGGAGAAGACUGCGGGUUCGAGUCCCGUACGGAACG [C5U C22U A36G] gave a yeast fitness of 0.749. Work on GUUCUGUUGGCGUAAUGGUAAUGCGUCUCCCUCCUAUGGAGAAGACUGCGGGUUCGAGUCCCGUACGGAACG [C5U C22U A37U] yielded a yeast fitness of 0.535. With GUUCUGUUGGCGUAAUGGUAAUGCGUCUCCCUCCUAUGGAGAAGACUGCGGGUUCGAGUCCCGUACAGAACG [C5U C22U A37U G67A] the yeast fitness was ≤ 0.5. For GUUCUGUUGGCGUAAUGGUAAUGCGUCUCCCUCCUAUGGAGAAGACUGCGGGUUCGAGUCCCGUACGUAACG [C5U C22U A37U G68U], the yeast fitness was ≤ 0.5. With GUUCUGUUGGCGUAAUGGUAAUGCGUCUCCCUCCUAAGGAGAAGGCUGCGGGUUCGAGUCCCGUACGGAACG [C5U C22U A45G] the yeast fitness was 0.666. In the case of GUUCUGUUGGCGUAAUGGUAAUGAGUCUCCCUCCUAAGGAGAAGACUGCGGGUUCCAGGCCCGUACGGAACG [C5U C22U C24A G56C U59G], the yeast fitness is reported as ≤ 0.5. For GUUCUGUUGGCGUAAUGGUAAUGCGUUUCCCUCCUAAGGAGGAGACUACGGGUUAGAGUACCGUACGGAUCG [C5U C22U C27U A42G G48A C55A C60A A70U], the yeast fitness was ≤ 0.5. In the case of GUUCUGUUGGCGUAAUGGUAAUGCGUCUCCGUGUUAAGGAGAAGACUGCGGGUUCGAGUCCCGUACGAAACG [C5U C22U C31G C33G C34U G68A], the yeast fitness is reported as ≤ 0.5. In the case of GUUCUGUUGGCGUAAUGGUAAUGCGUCUCCUUCCUAAGGAGAAGACUGAGGGUUCGAGCCCCGUACGGAACG [C5U C22U C31U C49A U59C], the yeast fitness is reported as ≤ 0.5. In the case of GUUCUGUUGGCGUAAUGGUAAUGCGUCUCCCUUCUAAGGAGAAGACUGCGGGUUCGAGUCCCGUACGGAACG [C5U C22U C33U], the yeast fitness is reported as 0.561. With GUUCUGUUGGCGUAAUGGUAAUGCGUCUCCCUUCUAGGGAGAAGACUGCGGGUUCGAGUCCCGUACGGAACG [C5U C22U C33U A37G] the yeast fitness was ≤ 0.5.
